Assay results taken from ChEMBL document CHEMBL1649438, “Activities of ceftobiprole and other cephalosporins against extracellular and intracellular (THP-1 macrophages and keratinocytes) forms of methicillin-susceptible and methicillin-resistant Staphylococcus aureus” (Antimicrob Agents Chemother, 2009).
Values after ≈ are worked out from the molar mass of the structure shown.

Key:
Staphylococcus aureus [1] = assay: Antimicrobial activity against methicillin-resistant Staphylococcus aureus ATCC 33591 infected in human keratinocytes assessed as bacterial count per mg of cell protein at low extracellular compound concentration after 24 hrs; format: functional
Method in brief: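 Primary human skin keratinocytes were grown in defined keratinocyte serum-free medium, infected with a postphagocytosis inoculum of 1.5 × 10⁶ to 3.0 × 10⁶ CFU/mg cell protein, then exposed 24 h to increasing extracellular antibiotic concentrations. Change in log10 CFU/mg protein from the inoculum was fitted to a Hill equation with slope 1. E0 and Emax were extrapolated to infinitely low and high concentrations, in total drug mg/liter.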

Staphylococcus aureus [2] = assay: Bacteriostatic activity against Panton-valentine leucocidin-positive community-acquired methicillin-resistant Staphylococcus aureus N4042228 infected in human THP-1 cells assessed as change in bacterial count after 24 hrs at pH 5.5; format: functional
Method in brief: (§1)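 THP-1 macrophages infected as described previously, with a postphagocytosis inoculum of 1.5 × 10⁶ to 3.0 × 10⁶ CFU/mg cell protein. Cells were exposed 24 h to increasing extracellular antibiotic concentrations. Response is the change in log10 CFU/mg protein from the inoculum (n = 3), fitted to a Hill function. E0 and Emax were extrapolated to infinitely low and high concentrations. EC50 and static concentration (graphical interpolation) are expressed as multiples of the broth MIC at pH 5.5 or 7.4.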

Staphylococcus aureus [3] = assay: Antimicrobial activity against hospital-acquired vancomycin-intermediate Staphylococcus aureus NRS18 infected in human THP-1 cells assessed as bacterial count per mg of cell protein at low extracellular compound concentration after 24 hrs at pH 5.5; format: functional
Method in brief: (§2)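 Human THP-1 macrophage-like cells were infected with S. aureus to a postphagocytosis inoculum of 1.5 × 10^6 to 3.0 × 10^6 CFU/mg cell protein. Cells were then exposed 24 h to increasing extracellular antibiotic concentrations. Response was the log10 CFU change per mg protein from the postphagocytosis inoculum, n = 3. A Hill function was fitted on log-transformed axes. E0 and Emax were extrapolated to infinitely low and high concentrations. Cs was read by graphical interpolation. Concentrations were expressed as multiples of the broth MIC at pH 5.5 or pH 7.4.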

Staphylococcus aureus [4] = assay: Antimicrobial activity against hospital-acquired methicillin-resistant Staphylococcus aureus […] infected in human THP-1 cells assessed as change in bacterial count after 24 hrs; format: functional, organism-based; conditions: THP-1, 24 h; method in brief: as §1
MecA = target: T1, MecA (Staphylococcus aureus, UniProt Q7DHH4); assay: Binding affinity to Staphylococcus aureus ATCC […] PBP2a by Western blotting at pH 5.5 in presence of 100 uM Bocillin FL
T1 sequence (Q7DHH4 whole entry): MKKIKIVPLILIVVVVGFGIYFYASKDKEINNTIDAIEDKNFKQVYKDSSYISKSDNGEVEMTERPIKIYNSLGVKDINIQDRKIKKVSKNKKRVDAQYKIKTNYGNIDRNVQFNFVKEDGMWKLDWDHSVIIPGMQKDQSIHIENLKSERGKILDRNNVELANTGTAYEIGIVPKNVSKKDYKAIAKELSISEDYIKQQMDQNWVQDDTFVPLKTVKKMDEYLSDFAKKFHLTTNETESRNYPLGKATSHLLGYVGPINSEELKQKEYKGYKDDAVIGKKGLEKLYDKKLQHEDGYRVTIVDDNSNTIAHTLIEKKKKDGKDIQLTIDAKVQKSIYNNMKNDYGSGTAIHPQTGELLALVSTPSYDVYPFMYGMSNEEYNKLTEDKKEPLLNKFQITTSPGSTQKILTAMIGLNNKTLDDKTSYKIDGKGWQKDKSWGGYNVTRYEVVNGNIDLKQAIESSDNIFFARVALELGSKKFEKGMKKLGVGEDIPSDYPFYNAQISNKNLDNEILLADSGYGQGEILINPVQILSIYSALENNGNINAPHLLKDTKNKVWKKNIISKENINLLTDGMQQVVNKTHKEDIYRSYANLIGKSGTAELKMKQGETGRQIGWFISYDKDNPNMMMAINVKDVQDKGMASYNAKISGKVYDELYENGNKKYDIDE
Method in brief: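 Soluble truncated PBP 2a (ΔM1-Y23) was expressed in E. coli Rosetta 2(DE3) and purified. It was preincubated 25 min at 37°C with increasing cephalosporin concentrations, then 100 μM Bocillin FL was added for 25 min at 37°C at pH 5.5 or 7.4. Samples were run on SDS-PAGE and blotted with anti-bodipy antibody plus HRP secondary. Bands were detected by chemiluminescence and quantified by densitometry.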

Staphylococcus aureus [5] = assay: Antimicrobial activity against methicillin-susceptible Staphylococcus aureus ATCC 11632 infected in human THP-1 cells assessed as bacterial count per mg of cell protein at high extracellular compound concentration after 24 hrs at pH 7.4; format: functional; method in brief: as §2
Staphylococcus aureus [6] = assay: Ratio of MIC for beta-lactamase-negative methicillin-susceptible Staphylococcus aureus ATCC 25923 by microdilution method at pH 7.4 to ratio of MIC for beta-lactamase-negative methicillin-susceptible Staphylococcus aureus ATCC 25923 by microdilution method at pH 5.5; format: functional
Method in brief: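 MICs were measured by broth microdilution, with the broth adjusted to pH 7.4 or pH 5.5 before inoculation. pH was confirmed at the end of the assay to within ±0.1 unit. The value is the fold decrease in MIC between pH 7.4 and pH 5.5.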

Staphylococcus aureus [7] = assay: Antimicrobial activity against Panton-valentine leucocidin-positive community-acquired methicillin-resistant Staphylococcus aureus N4090440 infected in human THP-1 cells assessed as change in bacterial count after 24 hrs at pH 7.4; format: functional, organism-based; conditions: N4090440, THP-1, 24 h
Method in brief: (§3)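 THP-1 human macrophages infected with S. aureus (postphagocytosis inoculum 1.5 × 10^6 to 3.0 × 10^6 CFU/mg cell protein), then incubated 24 h with increasing extracellular antibiotic concentrations. Change in log10 CFU/mg cell protein from the postphagocytosis inoculum, n = 3. Hill function fitted on log-transformed data. Low-concentration value (E0) and high-concentration value (Emax) are extrapolated. Where a pH is given, concentrations are expressed as multiples of the broth MIC at that pH.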

Staphylococcus aureus [8] = assay: Antimicrobial activity against Panton-valentine leucocidin-positive community-acquired methicillin-resistant Staphylococcus aureus isolate MEH2225605 infected in human THP-1 cells assessed as change in bacterial count after 24 hrs at pH 7.4; format: functional, organism-based; conditions: isolate MEH2225605, THP-1, 24 h; method in brief: as §3
Staphylococcus aureus [9] = assay: Antimicrobial activity against Panton-valentine leucocidin-positive community-acquired methicillin-resistant Staphylococcus aureus NRS192 infected in human THP-1 cells assessed as change in bacterial count after 24 hrs; format: functional, organism-based; conditions: NRS192, THP-1, 24 h; method in brief: as §3
Staphylococcus aureus [10] = assay: Antimicrobial activity against hospital-acquired vancomycin-intermediate Staphylococcus aureus NRS126 infected in human THP-1 cells assessed as bacterial count per mg of cell protein at high extracellular compound concentration after 24 hrs; format: functional; method in brief: as §2
Staphylococcus aureus [11] = assay: Antimicrobial activity against methicillin-susceptible Staphylococcus aureus NRS52 infected in human THP-1 cells assessed as change in bacterial count after 24 hrs at pH 5.5; format: functional, organism-based; conditions: NRS52, THP-1, 24 h; method in brief: as §1
Staphylococcus aureus [12] = assay: Antimicrobial activity against Panton-valentine leucocidin-positive community-acquired methicillin-resistant Staphylococcus aureus STA 44 infected in human THP-1 cells assessed as change in bacterial count after 24 hrs at pH 5.5; format: functional, organism-based; conditions: STA 44, THP-1, 24 h; method in brief: as §3

Q: Which log10cfu (Staphylococcus aureus [1]) does the source give for `Nc1nc(/C(=N/O)C(=O)N[C@@H]2C(=O)N3C(C(=O)O)=C(/C=C4\CCN([C@@H]5CCNC5)C4=O)CS[C@H]23)ns1` [CEFTOBIPROLE] here?
A: Its log10cfu is 2.04.

Q: What about the Activity (Staphylococcus aureus [2]) of the same molecule?
A: The Activity was 1.45 × MIC.

Q: What about the log10cfu (Staphylococcus aureus [3]) of the same molecule?
A: The log10cfu was 2.63.

Q: And the EC50 (Staphylococcus aureus [4])?
A: The EC50 was 0.73 µg/mL (≈ 1.37 µM).

Q: What about the IC50 (MecA) of the same molecule?
A: The IC50 was 1900 nM.

Q: What about the log10cfu (Staphylococcus aureus [5]) of the same molecule?
A: Its log10cfu is -1.04.

Q: What about the “fold change (FC)” value (Staphylococcus aureus [6]) of the same molecule?
A: Its value is 2.

Q: What about the EC50 (Staphylococcus aureus [7]) of the same molecule?
A: The EC50 was 0.33 ×MIC.

Q: What about the EC50 (Staphylococcus aureus [8]) of the same molecule?
A: The EC50 was 0.33 ×MIC.

Q: What about the EC50 (Staphylococcus aureus [9]) of the same molecule?
A: The EC50 was 0.7 µg/mL (≈ 1.31 µM).

Q: And the log10cfu (Staphylococcus aureus [10])?
A: Its log10cfu is -1.21.

Q: What about the EC50 (Staphylococcus aureus [11]) of the same molecule?
A: Its EC50 is 0.41 × MIC.

Q: What about the EC50 (Staphylococcus aureus [12]) of the same molecule?
A: The EC50 was 0.54 × MIC.
